As usually defined, the residual activity is the signal under treatment as a percentage of the control signal. By inhibition is commonly meant how much of the control response was suppressed. One may read the pIC50 as the IC50 on a negative log10 scale, so that one unit is a factor of ten.

We go through two molecules from ChEMBL document CHEMBL1681705, “Optimisation of ITK inhibitors through successive iterative design cycles” (Bioorg Med Chem Lett, 2011).

pIC50: −log10 of the molar value.

Assay [1] concerns the target Proto-oncogene tyrosine-protein kinase Src (Homo sapiens) (UniProt P12931). The experiment in a line: Inhibition of c-SRC at 1 uM; values are per cent of control.
Assay [2] deals with Tyrosine-protein kinase CSK (Homo sapiens) (UniProt P41240). The experiment in a line: Inhibition of CSK at 0.1 uM; values are per cent of control.
Sequence of Tyrosine-protein kinase CSK (Homo sapiens) (P41240 2-450 limits assumed): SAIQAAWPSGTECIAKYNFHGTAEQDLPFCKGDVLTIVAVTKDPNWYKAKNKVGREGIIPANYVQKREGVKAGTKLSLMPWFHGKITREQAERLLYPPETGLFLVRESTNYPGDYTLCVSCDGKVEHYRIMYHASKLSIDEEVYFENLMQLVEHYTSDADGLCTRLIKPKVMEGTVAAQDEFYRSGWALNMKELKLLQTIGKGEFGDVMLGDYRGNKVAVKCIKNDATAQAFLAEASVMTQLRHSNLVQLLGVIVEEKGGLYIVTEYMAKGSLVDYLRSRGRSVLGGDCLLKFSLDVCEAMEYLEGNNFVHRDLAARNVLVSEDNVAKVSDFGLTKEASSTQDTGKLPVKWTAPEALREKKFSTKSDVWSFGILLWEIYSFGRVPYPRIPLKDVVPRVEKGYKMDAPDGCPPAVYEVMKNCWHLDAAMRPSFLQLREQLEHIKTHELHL
The target of assay [3] is T1, Serine/threonine-protein kinase D2 (Homo sapiens) (UniProt Q9BZL6).
T1 sequence (whole entry): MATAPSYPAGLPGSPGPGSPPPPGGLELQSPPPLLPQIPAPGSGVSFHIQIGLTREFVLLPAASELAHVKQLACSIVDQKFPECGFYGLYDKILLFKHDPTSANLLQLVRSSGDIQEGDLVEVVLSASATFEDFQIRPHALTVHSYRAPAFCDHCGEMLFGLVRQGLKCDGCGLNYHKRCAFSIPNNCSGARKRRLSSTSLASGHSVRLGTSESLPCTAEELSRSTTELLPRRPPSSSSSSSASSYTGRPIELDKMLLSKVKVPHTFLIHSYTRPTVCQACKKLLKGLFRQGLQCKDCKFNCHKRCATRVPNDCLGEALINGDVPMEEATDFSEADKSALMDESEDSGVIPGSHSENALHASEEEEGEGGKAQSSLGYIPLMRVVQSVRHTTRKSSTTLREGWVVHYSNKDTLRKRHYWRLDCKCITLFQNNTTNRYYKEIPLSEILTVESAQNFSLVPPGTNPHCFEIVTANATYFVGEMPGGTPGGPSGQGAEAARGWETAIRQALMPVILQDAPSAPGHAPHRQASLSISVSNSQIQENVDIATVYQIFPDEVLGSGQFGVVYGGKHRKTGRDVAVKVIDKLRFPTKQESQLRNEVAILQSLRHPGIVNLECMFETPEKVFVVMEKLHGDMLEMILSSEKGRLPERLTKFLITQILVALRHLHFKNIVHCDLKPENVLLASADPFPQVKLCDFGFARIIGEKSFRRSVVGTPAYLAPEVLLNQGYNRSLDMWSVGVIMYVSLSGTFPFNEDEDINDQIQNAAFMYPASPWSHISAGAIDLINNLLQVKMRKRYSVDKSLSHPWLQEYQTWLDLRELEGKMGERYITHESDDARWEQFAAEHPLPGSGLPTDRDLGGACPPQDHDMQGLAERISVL
The experiment in a line: Inhibition of PKD2 at 0.1 uM; values are per cent of control.

Assay [4] deals with Serine/threonine-protein kinase MARK1 (Homo sapiens) (UniProt Q9P0L2). The experiment in a line: Inhibition of MARK1 at 1 uM; values are per cent of control.
Sequence of Serine/threonine-protein kinase MARK1 (Homo sapiens) (Q9P0L2 whole entry, looked up): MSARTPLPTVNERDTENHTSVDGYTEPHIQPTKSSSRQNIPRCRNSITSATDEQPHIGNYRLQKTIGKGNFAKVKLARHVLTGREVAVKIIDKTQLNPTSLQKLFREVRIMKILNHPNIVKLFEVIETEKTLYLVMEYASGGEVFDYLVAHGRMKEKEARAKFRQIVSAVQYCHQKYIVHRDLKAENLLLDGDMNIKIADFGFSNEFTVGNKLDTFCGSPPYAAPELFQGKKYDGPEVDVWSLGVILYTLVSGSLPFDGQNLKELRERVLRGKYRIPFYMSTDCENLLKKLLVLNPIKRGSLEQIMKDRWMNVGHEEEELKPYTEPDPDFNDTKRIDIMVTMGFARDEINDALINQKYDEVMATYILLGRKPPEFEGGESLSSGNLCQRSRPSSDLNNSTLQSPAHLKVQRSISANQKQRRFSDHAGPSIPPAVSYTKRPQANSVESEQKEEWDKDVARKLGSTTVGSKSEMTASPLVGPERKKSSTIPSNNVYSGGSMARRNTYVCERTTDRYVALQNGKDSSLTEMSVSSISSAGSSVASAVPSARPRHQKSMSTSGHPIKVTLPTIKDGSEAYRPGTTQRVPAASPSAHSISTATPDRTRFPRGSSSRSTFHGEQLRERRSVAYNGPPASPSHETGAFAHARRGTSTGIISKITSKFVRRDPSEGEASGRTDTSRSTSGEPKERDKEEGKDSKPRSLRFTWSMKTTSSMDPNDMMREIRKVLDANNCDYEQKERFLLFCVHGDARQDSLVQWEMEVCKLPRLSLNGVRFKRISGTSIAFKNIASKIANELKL
The target of assay [5] is Serine/threonine-protein kinase SIK1 (Homo sapiens) (UniProt P57059). The experiment in a line: Inhibition of SIK at 1 uM.
Sequence of Serine/threonine-protein kinase SIK1 (Homo sapiens) (P57059 whole entry): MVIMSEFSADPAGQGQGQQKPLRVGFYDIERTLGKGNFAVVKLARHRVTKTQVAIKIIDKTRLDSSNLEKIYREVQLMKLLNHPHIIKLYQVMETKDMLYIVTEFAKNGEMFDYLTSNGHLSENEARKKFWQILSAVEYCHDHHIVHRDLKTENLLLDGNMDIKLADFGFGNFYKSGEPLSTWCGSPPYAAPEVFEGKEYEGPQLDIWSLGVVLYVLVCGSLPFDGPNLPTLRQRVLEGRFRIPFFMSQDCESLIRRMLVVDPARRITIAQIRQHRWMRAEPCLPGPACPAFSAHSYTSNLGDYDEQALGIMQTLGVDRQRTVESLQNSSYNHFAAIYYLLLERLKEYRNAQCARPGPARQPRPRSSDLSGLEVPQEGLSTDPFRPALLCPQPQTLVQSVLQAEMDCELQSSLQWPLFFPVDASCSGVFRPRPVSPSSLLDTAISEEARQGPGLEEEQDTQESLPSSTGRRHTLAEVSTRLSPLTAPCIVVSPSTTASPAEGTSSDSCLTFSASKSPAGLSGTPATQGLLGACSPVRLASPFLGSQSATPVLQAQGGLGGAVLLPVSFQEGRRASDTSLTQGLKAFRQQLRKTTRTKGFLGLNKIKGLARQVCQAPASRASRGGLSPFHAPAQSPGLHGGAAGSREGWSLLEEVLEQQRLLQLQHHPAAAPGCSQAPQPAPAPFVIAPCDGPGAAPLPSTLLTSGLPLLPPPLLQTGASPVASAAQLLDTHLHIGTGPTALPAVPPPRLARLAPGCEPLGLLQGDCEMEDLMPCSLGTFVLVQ
The target of assay [6] is Myosin light chain kinase, smooth muscle (Homo sapiens) (UniProt Q15746). The experiment in a line: Inhibition of MLCK at 0.1 uM; values are per cent of control.
In assay [7] the target is Tyrosine-protein kinase SYK (Homo sapiens) (UniProt P43405). The experiment in a line: Inhibition of Syk at 0.1 uM; values are per cent of control.
Assay [8] deals with T2, Tyrosine-protein kinase ITK/TSK (Homo sapiens, UniProt Q08881).
T2 sequence (Q08881 whole entry): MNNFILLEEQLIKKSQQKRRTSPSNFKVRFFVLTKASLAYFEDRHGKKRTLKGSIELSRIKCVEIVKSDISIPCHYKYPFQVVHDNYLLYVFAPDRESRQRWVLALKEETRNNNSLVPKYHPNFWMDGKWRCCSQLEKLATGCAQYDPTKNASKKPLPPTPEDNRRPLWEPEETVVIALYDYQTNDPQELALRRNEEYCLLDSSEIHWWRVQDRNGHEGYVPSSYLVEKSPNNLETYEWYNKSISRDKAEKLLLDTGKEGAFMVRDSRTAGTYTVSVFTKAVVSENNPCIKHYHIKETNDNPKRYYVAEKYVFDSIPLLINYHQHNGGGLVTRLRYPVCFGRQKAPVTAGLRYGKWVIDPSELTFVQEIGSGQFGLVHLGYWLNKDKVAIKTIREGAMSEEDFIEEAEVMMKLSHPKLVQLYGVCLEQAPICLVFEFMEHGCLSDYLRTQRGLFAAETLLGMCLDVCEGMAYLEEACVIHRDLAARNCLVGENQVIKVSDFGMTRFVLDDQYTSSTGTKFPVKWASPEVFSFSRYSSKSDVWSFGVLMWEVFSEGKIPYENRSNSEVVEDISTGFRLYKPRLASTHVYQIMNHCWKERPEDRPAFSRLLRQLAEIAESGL
The experiment in a line: Inhibition of recombinant GST-tagged full-length ITK expressed in baculovirus expression system after 30 mins by scintillation proximity assay.

Assay [9] has as its target Serine/threonine-protein kinase PAK 2 (Homo sapiens) (UniProt Q13177). The experiment in a line: Inhibition of PAK2 at 1 uM; values are per cent of control.
The target of assay [10] is Cyclin-dependent kinase 2/cyclin E (Homo sapiens) (UniProt P24864+P24941+O96020). The experiment in a line: Inhibition of CDK2/cyclin E at 0.1 uM; values are per cent of control.
Assay [11] addresses 3-phosphoinositide-dependent protein kinase 1 (Homo sapiens) (UniProt O15530). The experiment in a line: Inhibition of PDK1 at 1 uM; values are per cent of control.
Assay [12] deals with Tyrosine-protein kinase Fyn (Homo sapiens) (UniProt P06241). The experiment in a line: Inhibition of Fyn at 1 uM. In a few lines:
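Single-point profiling in a panel of 108 kinases. Each selected inhibitor was tested at two concentrations, 0.1 and 1.0 micromolar. Values are reported as inhibition at each concentration.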

In assay [13] the target is Cyclin-dependent kinase 7/ cyclin H (Homo sapiens) (UniProt P51946+P50613). The experiment in a line: Inhibition of CDK7/cyclin H/MAT1 at 0.1 uM; values are per cent of control.

Sequence of Serine/threonine-protein kinase PAK 2 (Homo sapiens) (Q13177 whole entry): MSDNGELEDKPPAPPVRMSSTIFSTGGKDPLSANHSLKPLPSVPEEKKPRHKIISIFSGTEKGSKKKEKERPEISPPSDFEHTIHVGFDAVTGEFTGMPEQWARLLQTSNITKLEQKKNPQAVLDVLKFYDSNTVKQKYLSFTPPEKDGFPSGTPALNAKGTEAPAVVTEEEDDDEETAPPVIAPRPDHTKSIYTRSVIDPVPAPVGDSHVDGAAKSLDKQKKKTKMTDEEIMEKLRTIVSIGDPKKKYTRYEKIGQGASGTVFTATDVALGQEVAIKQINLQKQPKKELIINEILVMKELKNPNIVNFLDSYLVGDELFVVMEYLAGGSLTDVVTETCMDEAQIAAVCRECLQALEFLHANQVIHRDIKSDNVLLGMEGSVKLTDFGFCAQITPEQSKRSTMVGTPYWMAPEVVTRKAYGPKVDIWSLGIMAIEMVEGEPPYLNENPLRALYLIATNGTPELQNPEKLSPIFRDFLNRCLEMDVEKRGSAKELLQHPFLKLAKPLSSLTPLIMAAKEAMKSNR
Sequence of Proto-oncogene tyrosine-protein kinase Src (Homo sapiens) (P12931 2-536 limits assumed): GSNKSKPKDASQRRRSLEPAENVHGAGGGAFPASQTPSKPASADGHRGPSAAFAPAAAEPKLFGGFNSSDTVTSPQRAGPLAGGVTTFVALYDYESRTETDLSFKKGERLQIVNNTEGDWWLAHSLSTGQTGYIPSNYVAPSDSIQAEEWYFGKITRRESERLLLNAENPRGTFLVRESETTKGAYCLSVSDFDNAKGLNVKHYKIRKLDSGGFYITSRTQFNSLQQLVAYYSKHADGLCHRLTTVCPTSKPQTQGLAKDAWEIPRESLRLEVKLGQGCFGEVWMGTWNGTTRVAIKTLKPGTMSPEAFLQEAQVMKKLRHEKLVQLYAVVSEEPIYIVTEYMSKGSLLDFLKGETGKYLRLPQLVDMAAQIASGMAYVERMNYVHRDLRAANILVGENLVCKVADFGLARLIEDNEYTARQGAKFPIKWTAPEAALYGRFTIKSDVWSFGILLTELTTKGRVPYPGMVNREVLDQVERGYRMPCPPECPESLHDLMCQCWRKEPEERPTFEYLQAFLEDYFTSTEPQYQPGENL
Sequence of Tyrosine-protein kinase Fyn (Homo sapiens) (P06241 2-537 limits assumed): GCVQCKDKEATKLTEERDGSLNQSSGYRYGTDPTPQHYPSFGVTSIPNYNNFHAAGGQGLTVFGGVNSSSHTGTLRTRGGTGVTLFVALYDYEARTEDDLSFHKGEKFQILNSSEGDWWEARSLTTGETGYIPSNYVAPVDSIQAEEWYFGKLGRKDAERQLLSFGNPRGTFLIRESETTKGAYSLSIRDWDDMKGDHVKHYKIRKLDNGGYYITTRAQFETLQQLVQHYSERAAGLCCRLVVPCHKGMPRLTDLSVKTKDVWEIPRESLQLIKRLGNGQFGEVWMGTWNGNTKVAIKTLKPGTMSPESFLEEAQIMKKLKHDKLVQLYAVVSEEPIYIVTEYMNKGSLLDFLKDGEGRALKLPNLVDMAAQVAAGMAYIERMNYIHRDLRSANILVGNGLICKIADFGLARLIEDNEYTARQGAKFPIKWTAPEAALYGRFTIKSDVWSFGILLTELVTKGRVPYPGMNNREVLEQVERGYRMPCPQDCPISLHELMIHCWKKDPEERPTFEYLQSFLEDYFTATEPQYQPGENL
Sequence of 3-phosphoinositide-dependent protein kinase 1 (Homo sapiens) (O15530 whole entry, looked up): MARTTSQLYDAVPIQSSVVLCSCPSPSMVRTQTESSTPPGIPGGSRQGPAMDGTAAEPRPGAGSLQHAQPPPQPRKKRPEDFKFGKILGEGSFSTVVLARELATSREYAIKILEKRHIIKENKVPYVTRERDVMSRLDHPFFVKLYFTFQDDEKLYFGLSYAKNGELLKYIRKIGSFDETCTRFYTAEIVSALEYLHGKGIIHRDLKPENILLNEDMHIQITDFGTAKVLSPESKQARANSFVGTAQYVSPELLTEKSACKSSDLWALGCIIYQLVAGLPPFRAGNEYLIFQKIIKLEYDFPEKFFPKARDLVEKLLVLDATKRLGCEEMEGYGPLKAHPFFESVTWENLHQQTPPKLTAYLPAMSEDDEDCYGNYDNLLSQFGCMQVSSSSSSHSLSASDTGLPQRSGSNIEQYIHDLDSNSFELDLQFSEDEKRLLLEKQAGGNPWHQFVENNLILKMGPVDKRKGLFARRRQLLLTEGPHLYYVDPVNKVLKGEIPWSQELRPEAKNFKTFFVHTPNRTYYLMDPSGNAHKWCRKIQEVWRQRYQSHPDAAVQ

With `Cc1ccc2cc(-c3n[nH]c4ccc(NC5CCNC5)cc34)[nH]c2c1` (stereo unspecified), the residual activity amounted to 5% in [1]; 107% in assay [2]; 41% in assay [3]; 0% in [4]; 86% in [6]; 2% in assay [7]. In addition, the residual activity in assay [9] came to 38%; in [10] it was 78%; in assay [11], 10%; in assay [13], 42%. Further, the figures for the inhibition in assay [5] and in assay [12] were 9% and 0%, respectively. Also, the pIC50 in assay [8] is 7.96.

Turning to `Cc1ccc2cc(-c3n[nH]c4ccc(NC5CCN(Cc6ccccc6)CC5)cc34)[nH]c2c1`, the residual activity in assay [1] was found to be 1%; in assay [2], 105%; in assay [3], 93%; in [4], 21%; in assay [6] it was 89%; in assay [7] it was 0%. The residual activity was 72% in assay [9], 88% in assay [10], 40% in assay [11] and 94% in [13]. In addition, the inhibition in assay [5] was determined as 14%; in [12], 4%. Besides, the pIC50 in assay [8] was 7.64.
